Experimental data published in ChEMBL document CHEMBL3132745, “Synthesis and Antimicrobial Activities of His(2-aryl)-Arg and Trp-His(2-aryl) Classes of Dipeptidomimetics” (Medchemcomm, 2014).
Values after ≈ are worked out from the molar mass of the structure shown. Active and inactive are the calls of the source.

Experiments:
[1] = Selectivity index, ratio of cytotoxicity against human SKOV3 cells to IC50 for Cryptococcus neoformans ATCC 90113; format: toxicity, cell-based, SK-OV-3; conditions: read-out: Selectivity Index
[2] = Selectivity index, ratio of cytotoxicity against pig LLC-PK1 cells to IC50 for Cryptococcus neoformans ATCC 90113; format: toxicity, cell-based; conditions: read-out: Selectivity Index
[3] = Selectivity index, ratio of cytotoxicity against human KB cells to IC50 for Cryptococcus neoformans ATCC 90113; format: toxicity, cell-based; conditions: read-out: Selectivity Index
SK-MEL = assay: Cytotoxicity against human SK-MEL cells assessed as cell viability after 48 hrs by neutral red uptake assay; format: cell-based
In short: (§1)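 Neutral red uptake assay on human cancer lines (SK-MEL, KB, BT-549, SK-OV-3) and noncancerous mammalian cells (VERO, LLC-PK1). Highest tested concentration was 10 µg/mL.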

[4] = Selectivity index, ratio of cytotoxicity against human SK-MEL cells to IC50 for Cryptococcus neoformans ATCC 90113; format: toxicity, cell-based; conditions: read-out: Selectivity Index
Escherichia coli = assay: Antibacterial activity against Escherichia coli ATCC 35218 assessed as growth inhibition after 16-20 hrs by CLSI method; format: functional, organism-based
BT-549 = assay: Cytotoxicity against human BT549 cells assessed as cell viability after 48 hrs by neutral red uptake assay; format: cell-based; conditions: bt-549, 48 h; in short: as §1
Staphylococcus aureus [5] = assay: Antibacterial activity against Staphylococcus aureus ATCC 29213 assessed as growth inhibition after 16-20 hrs by CLSI method; format: functional, organism-based
Pichia kudriavzevii = assay: Antifungal activity against Candida krusei assessed as growth inhibition; format: functional, organism-based
Vero = assay: Cytotoxicity against african green monkey Vero cells assessed as cell viability after 48 hrs by neutral red uptake assay; format: cell-based; conditions: chlorocebus sabaeus; in short: as §1
KB = assay: Cytotoxicity against human KB cells assessed as cell viability after 48 hrs by neutral red uptake assay; format: cell-based; in short: as §1
Staphylococcus aureus [6] = assay: Antibacterial activity against methicillin-resistant Staphylococcus aureus ATCC 33591 assessed as growth inhibition after 16-20 hrs by CLSI method; format: functional, organism-based
Candida albicans = assay: Antifungal activity against Candida albicans assessed as growth inhibition; format: functional, organism-based
Cryptococcus neoformans [7] = assay: Antifungal activity against Cryptococcus neoformans ATCC 90113 assessed as growth inhibition after 70-74 hrs by CLSI method; format: functional, organism-based; conditions: Cryptococcus neoformans, ATCC 90113; for IC50: read-out: IC50
SK-OV-3 = assay: Cytotoxicity against human SKOV3 cells assessed as cell viability after 48 hrs by neutral red uptake assay; format: cell-based; conditions: sk-ov-3, 48 h; in short: as §1
[8] = Selectivity index, ratio of cytotoxicity against human BT549 cells to IC50 for Cryptococcus neoformans ATCC 90113; format: toxicity, cell-based, BT-549; conditions: read-out: Selectivity Index
LLC-PK1 = assay: Cytotoxicity against pig LLC-PK1 cells assessed as cell viability after 48 hrs by neutral red uptake assay; format: cell-based, Sus scrofa; conditions: llc-pk1, 48 h; in short: as §1
[9] = Selectivity index, ratio of cytotoxicity against african green monkey Vero cells to IC50 for Cryptococcus neoformans ATCC 90113; format: toxicity, cell-based; conditions: read-out: Selectivity Index
Aspergillus fumigatus = assay: Antifungal activity against Aspergillus fumigatus assessed as growth inhibition; format: functional, organism-based
Nakaseomyces glabratus = assay: Antifungal activity against Candida glabrata assessed as growth inhibition; format: functional, organism-based
Cryptococcus neoformans [10] = assay: Ratio of amphotericin MFC to compound MFC for Cryptococcus neoformans ATCC 90113 after 70-74 hrs by CLSI method; format: functional
Cryptococcus neoformans [11] = assay: Ratio of amphotericin IC50 to compound IC50 for Cryptococcus neoformans ATCC 90113 after 70-74 hrs by CLSI method; format: functional
Cryptococcus neoformans [12] = assay: Ratio of amphotericin MIC to compound MIC for Cryptococcus neoformans ATCC 90113 after 70-74 hrs by CLSI method; format: functional
[13] = Staphylococcus aureus, ATCC 33591
[14] = Staphylococcus aureus, ATCC 33591, read-out: IC50

SMILES	selectivity ratio [1]	selectivity ratio [2]	selectivity ratio [3]	Activity (SK-MEL) [µg/mL]	selectivity ratio [4]	growth inhibition (GI) (Escherichia coli)	Activity (BT-549) [µg/mL]	IC50 (Staphylococcus aureus [5]) [µg/mL]	growth inhibition (GI) (Pichia kudriavzevii)	Activity (Vero) [µg/mL]	Activity (KB) [µg/mL]	growth inhibition (GI) (Candida albicans)	MFC (Cryptococcus neoformans [7]) [µg/mL]	MIC (Cryptococcus neoformans [7]) [µg/mL]	IC50 (Cryptococcus neoformans [7]) [µg/mL]	Activity (SK-OV-3) [µg/mL]	selectivity ratio [8]	Activity (LLC-PK1) [µg/mL]	selectivity ratio [9]	growth inhibition (GI) (Aspergillus fumigatus)	other results
N[C@@H](Cc1c[nH]c2ccccc12)C(=O)N[C@@H](Cc1c[nH]c(-c2ccc(-c3ccccc3)cc2)n1)C(=O)NCc1ccccc1	> 18.5	> 18.5	> 18.5	> 10	> 18.5	inactive	> 10	2.6 (≈ 4.46 µM)	inactive	> 10	> 10	inactive	1.25 (≈ 2.15 µM)	1.25 (≈ 2.15 µM)	0.54 (≈ 0.927 µM)	> 10	> 18.5	> 10	> 18.5	inactive	MBC (Staphylococcus aureus [5]): 20 µg/mL (≈ 34.3 µM); MIC (Staphylococcus aureus [5]): 5 µg/mL (≈ 8.58 µM); MBC (Staphylococcus aureus [6]; [13]): 20 µg/mL (≈ 34.3 µM); MIC (Staphylococcus aureus [6]; [13]): 10 µg/mL (≈ 17.2 µM); IC50 (Staphylococcus aureus [6]; [14]): 4.31 µg/mL (≈ 7.4 µM); growth inhibition (GI) (Nakaseomyces glabratus): inactive
N=C(N)NCCC[C@H](NC(=O)[C@@H](N)Cc1c[nH]c(-c2ccc(-c3ccccc3)cc2)n1)C(=O)NCc1ccccc1	> 50	> 50	> 50	> 10	> 50	inactive	> 10	12.8 (≈ 23.2 µM)	inactive	> 10	> 10	inactive	0.31 (≈ 0.561 µM)	0.31 (≈ 0.561 µM)	0.2 (≈ 0.362 µM)	> 10	> 50	> 10	> 50	inactive	MBC (Staphylococcus aureus [5]): inactive; MIC (Staphylococcus aureus [5]): inactive; IC50 (Staphylococcus aureus [6]): Not Active; MBC (Staphylococcus aureus [6]): inactive; MIC (Staphylococcus aureus [6]): inactive; growth inhibition (GI) (Nakaseomyces glabratus): inactive
CC(C)(C)OC(=O)N[C@@H](Cc1c[nH]c(-c2ccc(C(C)(C)C)cc2)n1)C(=O)N[C@@H](CCCNC(=N)N)C(=O)NCc1ccccc1	> 4.1	> 4.1	> 4.1	> 10	> 4.1	inactive	> 10	5.95 (≈ 9.4 µM)	inactive	> 10	> 10	inactive	2.5 (≈ 3.95 µM)	2.5 (≈ 3.95 µM)	2.42 (≈ 3.82 µM)	> 10	> 4.1	> 10	> 4.1	inactive	MBC (Staphylococcus aureus [5]): inactive; MIC (Staphylococcus aureus [5]): 10 µg/mL (≈ 15.8 µM); MBC (Staphylococcus aureus [6]): inactive; MIC (Staphylococcus aureus [6]; [13]): 20 µg/mL (≈ 31.6 µM); IC50 (Staphylococcus aureus [6]; [14]): 9.32 µg/mL (≈ 14.7 µM); growth inhibition (GI) (Nakaseomyces glabratus): inactive
CC(C)(C)OC(=O)N[C@@H](Cc1c[nH]c(-c2cccc3ccccc23)n1)C(=O)N[C@@H](CCCNC(=N)N)C(=O)NCc1ccccc1	> 3.6	> 3.6	> 3.6	> 10	> 3.6	inactive	> 10	16.4 (≈ 26.1 µM)	inactive	> 10	> 10	inactive	5 (≈ 7.98 µM)	5 (≈ 7.98 µM)	2.79 (≈ 4.45 µM)	> 10	> 3.6	> 10	> 3.6	inactive	MBC (Staphylococcus aureus [6]): inactive; MIC (Staphylococcus aureus [6]; [13]): 20 µg/mL (≈ 31.9 µM); IC50 (Staphylococcus aureus [6]; [14]): 13.2 µg/mL (≈ 21.1 µM); growth inhibition (GI) (Nakaseomyces glabratus): inactive
CC(C)(C)c1ccc(-c2nc(C[C@H](N)C(=O)N[C@@H](CCCNC(=N)N)C(=O)NCc3ccccc3)c[nH]2)cc1	> 62.5	> 62.5	> 62.5	> 10	> 62.5	inactive	> 10	15.9 (≈ 29.8 µM)	inactive	> 10	> 10	inactive	0.31 (≈ 0.582 µM)	0.31 (≈ 0.582 µM)	0.16 (≈ 0.3 µM)	> 10	> 62.5	> 10	> 62.5	inactive	Ratio (Cryptococcus neoformans [10]): >4; MBC (Staphylococcus aureus [5]): inactive; MIC (Staphylococcus aureus [5]): inactive; Ratio IC50 (Cryptococcus neoformans [11]): >4; IC50 (Staphylococcus aureus [6]): Not Active; MBC (Staphylococcus aureus [6]): inactive; MIC (Staphylococcus aureus [6]): inactive; Ratio (Cryptococcus neoformans [12]): >4; growth inhibition (GI) (Nakaseomyces glabratus): inactive
CC(C)(C)OC(=O)N[C@@H](Cc1c[nH]c(-c2ccc(-c3ccccc3)cc2)n1)C(=O)N[C@@H](CCCNC(=N)N)C(=O)NCc1ccccc1	> 9.2	> 9.2	> 9.2	> 10	> 9.2	inactive	> 10	7.3 (≈ 11.2 µM)	inactive	> 10	> 10	inactive	2.5 (≈ 3.83 µM)	2.5 (≈ 3.83 µM)	1.09 (≈ 1.67 µM)	> 10	> 9.2	> 10	> 9.2	inactive	MIC (Staphylococcus aureus [5]): 10 µg/mL (≈ 15.3 µM); MBC (Staphylococcus aureus [6]): inactive; MIC (Staphylococcus aureus [6]; [13]): 20 µg/mL (≈ 30.6 µM); IC50 (Staphylococcus aureus [6]; [14]): 8.97 µg/mL (≈ 13.7 µM); growth inhibition (GI) (Nakaseomyces glabratus): inactive
CC(C)(C)c1ccc(-c2nc(C[C@H](NC(=O)[C@@H](N)Cc3c[nH]c4ccccc34)C(=O)NCc3ccccc3)c[nH]2)cc1	> 2.21	> 2.21	> 2.21	> 10	> 2.21	inactive	> 10	11.7 (≈ 20.7 µM)	inactive	> 10	> 10	inactive	10 (≈ 17.8 µM)	10 (≈ 17.8 µM)	4.53 (≈ 8.05 µM)	> 10	> 2.21	> 10	> 2.21	inactive	MBC (Staphylococcus aureus [5]): inactive; MIC (Staphylococcus aureus [5]): 20 µg/mL (≈ 35.5 µM); IC50 (Staphylococcus aureus [6]): Not Active; MBC (Staphylococcus aureus [6]): inactive; MIC (Staphylococcus aureus [6]): inactive; growth inhibition (GI) (Nakaseomyces glabratus): inactive
